According to ChEMBL document CHEMBL4118273, “Design, Synthesis, and Biological Evaluation of Pyrimido[4,5- d]pyrimidine-2,4(1 H,3 H)-diones as Potent and Selective Epidermal Growth Factor Receptor (EGFR) Inhibitors against L858R/T790M Resistance Mutation” (J Med Chem, 2018):
Values after ≈ are worked out from the molar mass of the structure shown.

Assays:
Homo sapiens [1] = organism: Homo sapiens; test: Selectivity index, ratio of IC50 for human A431 cells harboring wild type EGFR to IC50 for human NCI-H1975 cells harboring EGFR L858R/T790M double mutant
Procedure, shortened: (§1)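 Cell growth inhibition measured by sulforhodamine B colorimetric assay in H1975 (EGFR L858R/T790M) and A431 (overexpressed wild-type EGFR) cells; IC50 values are means ± SD of at least three independent determinations. Selectivity is taken as the A431:H1975 IC50 ratio.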

Cytochrome P450 2D6 = Cytochrome P450 2D6 (Homo sapiens, UniProt P10635); test: Inhibition of human CYP2D6 (unknown origin); type: ADME
Cytochrome P450 2D6, sequence (P10635 whole entry): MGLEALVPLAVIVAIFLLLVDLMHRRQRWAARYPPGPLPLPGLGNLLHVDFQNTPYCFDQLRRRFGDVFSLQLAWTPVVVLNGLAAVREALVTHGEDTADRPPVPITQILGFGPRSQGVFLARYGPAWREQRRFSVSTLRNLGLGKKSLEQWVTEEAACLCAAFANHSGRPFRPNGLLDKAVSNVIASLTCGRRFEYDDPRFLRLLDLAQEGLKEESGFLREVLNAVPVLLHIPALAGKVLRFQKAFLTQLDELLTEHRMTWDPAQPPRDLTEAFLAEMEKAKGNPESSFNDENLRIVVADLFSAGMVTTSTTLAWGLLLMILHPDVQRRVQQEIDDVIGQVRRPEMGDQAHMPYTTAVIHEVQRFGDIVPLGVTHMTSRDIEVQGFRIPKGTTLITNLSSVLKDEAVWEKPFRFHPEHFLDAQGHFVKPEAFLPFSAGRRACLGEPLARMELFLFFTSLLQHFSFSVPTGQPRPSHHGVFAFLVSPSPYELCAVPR

[2] = AUC (0 to t) in ICR mouse at 10 mg/kg, po by LC-MS/MS analysis; type: ADME, organism-based; conditions: in vivo
Cytochrome P450 3A4 = Cytochrome P450 3A4 (Homo sapiens, UniProt P08684); test: Inhibition of human CYP3A4 (unknown origin); type: ADME
Cytochrome P450 3A4, sequence (P08684 whole entry): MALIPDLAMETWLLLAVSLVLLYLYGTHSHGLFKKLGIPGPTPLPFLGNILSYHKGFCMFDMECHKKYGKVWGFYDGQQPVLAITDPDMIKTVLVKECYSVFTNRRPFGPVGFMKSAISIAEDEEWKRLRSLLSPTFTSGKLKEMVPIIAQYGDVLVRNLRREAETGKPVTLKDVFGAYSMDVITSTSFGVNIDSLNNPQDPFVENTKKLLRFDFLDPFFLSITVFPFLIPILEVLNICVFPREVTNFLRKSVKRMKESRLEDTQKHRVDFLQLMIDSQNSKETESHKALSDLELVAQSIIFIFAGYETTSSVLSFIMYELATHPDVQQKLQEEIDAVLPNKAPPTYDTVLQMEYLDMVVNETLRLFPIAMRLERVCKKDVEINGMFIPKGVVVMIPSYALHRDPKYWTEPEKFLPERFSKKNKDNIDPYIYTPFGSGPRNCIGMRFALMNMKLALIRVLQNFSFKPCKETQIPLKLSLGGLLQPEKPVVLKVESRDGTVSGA

[3] = Half life in ICR mouse at 1 mg/kg, iv by LC-MS/MS analysis; type: ADME, organism-based; conditions: in vivo
[4] = Oral bioavailability in ICR mouse at 10 mg/kg by LC-MS/MS analysis; type: ADME, organism-based; conditions: in vivo
[5] = target: Epidermal growth factor receptor (Homo sapiens, UniProt P00533); test: Inhibition of wild type EGFR phosphorylation in EGF-stimulated human A431 cells up to 1000 nM by Western blot method
Epidermal growth factor receptor, sequence (P00533 whole entry): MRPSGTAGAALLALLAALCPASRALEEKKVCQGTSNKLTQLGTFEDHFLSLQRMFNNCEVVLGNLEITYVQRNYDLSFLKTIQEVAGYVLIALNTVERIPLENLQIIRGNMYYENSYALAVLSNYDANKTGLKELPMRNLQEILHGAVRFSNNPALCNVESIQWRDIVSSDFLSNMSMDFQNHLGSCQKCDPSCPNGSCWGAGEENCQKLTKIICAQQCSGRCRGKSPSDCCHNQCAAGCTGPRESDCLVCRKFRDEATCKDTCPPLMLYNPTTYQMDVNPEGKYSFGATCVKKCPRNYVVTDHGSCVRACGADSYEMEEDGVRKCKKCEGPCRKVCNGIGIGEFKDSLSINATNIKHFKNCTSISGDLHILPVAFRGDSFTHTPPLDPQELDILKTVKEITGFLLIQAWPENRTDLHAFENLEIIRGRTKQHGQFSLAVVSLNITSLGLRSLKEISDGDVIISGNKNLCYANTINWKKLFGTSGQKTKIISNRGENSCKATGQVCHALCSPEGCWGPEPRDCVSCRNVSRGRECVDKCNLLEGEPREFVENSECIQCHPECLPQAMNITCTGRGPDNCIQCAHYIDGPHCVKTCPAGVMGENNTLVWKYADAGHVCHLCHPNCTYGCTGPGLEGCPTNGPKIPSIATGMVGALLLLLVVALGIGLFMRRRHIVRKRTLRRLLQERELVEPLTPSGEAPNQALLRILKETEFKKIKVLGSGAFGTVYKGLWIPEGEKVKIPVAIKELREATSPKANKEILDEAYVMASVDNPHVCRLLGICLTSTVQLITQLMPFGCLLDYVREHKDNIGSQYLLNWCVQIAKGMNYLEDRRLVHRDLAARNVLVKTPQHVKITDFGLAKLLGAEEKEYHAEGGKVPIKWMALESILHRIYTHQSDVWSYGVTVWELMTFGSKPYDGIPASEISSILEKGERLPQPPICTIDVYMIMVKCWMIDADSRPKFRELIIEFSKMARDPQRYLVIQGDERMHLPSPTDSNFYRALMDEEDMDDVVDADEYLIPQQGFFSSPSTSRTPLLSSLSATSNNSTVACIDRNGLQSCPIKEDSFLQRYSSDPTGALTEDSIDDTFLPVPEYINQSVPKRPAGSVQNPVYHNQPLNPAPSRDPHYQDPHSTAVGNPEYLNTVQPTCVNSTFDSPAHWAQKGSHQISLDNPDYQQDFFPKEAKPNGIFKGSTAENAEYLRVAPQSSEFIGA
Procedure, shortened: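 A431 cells lysed in Tris-HCl pH 6.8 buffer with DTT, SDS and glycerol; equal protein amounts resolved on 8% SDS-PAGE, transferred to nitrocellulose and probed for p-EGFR (Y1068), total EGFR, p-AKT (Ser473), total AKT and GAPDH.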

[6] = Aqueous solubility in pH 7.4 PBS buffer by UV-Visible spectrophotometric method; type: physicochemical
Procedure, shortened: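 Solubility determined in 0.1 M PBS, pH 7.4, by UV-visible spectrophotometry.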

Homo sapiens [7] = organism: Homo sapiens; test: Selectivity ratio of IC50 for recombinant human GST-tagged EGFR (668 to 1210 residues) expressed in baculovirus expression system to IC50 for recombinant human GST-tagged EGFR L858R/T790M double mutant expressed in baculovirus expression system
Procedure, shortened: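 ELISA-based EGFR tyrosine kinase assay run on wild-type and L858R/T790M enzymes. IC50 values come from at least three independent determinations, reported as means ± SD. Selectivity is the wild-type IC50 divided by the L858R/T790M IC50.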

Mus musculus = test: Toxicity in Balb/c mouse xenografted with human NCI-H1975 cells assessed as mortality at 50 mg/kg/day, po once daily for 14 days measured every 2 to 3 days during compound dosing; type: organism-based; conditions: in vivo
[8] = AUC (0 to infinity) in ICR mouse at 10 mg/kg, po by LC-MS/MS analysis; type: ADME, organism-based; parameters: dose 10 mg/kg, route oral, time infinity; conditions: in vivo
[9] = Half life in ICR mouse at 10 mg/kg, po by LC-MS/MS analysis; type: ADME, organism-based; conditions: in vivo
NCI-H1975 = test: Antiproliferative activity against human NCI-H1975 cells harboring EGFR L858R/T790M double mutant after 72 hrs by SRB assay; type: functional, cell-based; conditions: NCI-H1975, 72 h; procedure, shortened: as §1

Structure (SMILES): C=CC(=O)Nc1cccc(-n2c(=O)n(C(C)C)c(=O)c3cnc(Nc4ccc(N5CCN(C)CC5)cc4OC)nc32)c1
- Ratio IC50 (Homo sapiens [1]): 36
- IC50 (Cytochrome P450 2D6): > 50 µM
- AUC(0-t) [2]: 650 ng·h/mL
- IC50 (Cytochrome P450 3A4): 23.9 µM
- half-life [3]: 0.9 h
- bioavailability [4]: 35%
- inhibition (INH) [5]: Not Active
- solubility [6]: 262 µg/mL (≈ 459 µM)
- Ratio IC50 (Homo sapiens [7]): 263
- Activity (Mus musculus): Non-Toxic
- AUC(0-inf) [8]: 658 ng·h/mL
- half-life [9]: 1.1 h
- IC50 (NCI-H1975): 0.044 µM
